Source: ChEMBL document CHEMBL6153131, “Rational Design and Optimization of a Potent IDO1 Proteolysis Targeting Chimera (PROTAC)” (J Med Chem, 2025)
The source made the active and inactive calls. The calls are words filed in the database; no cut-off is given here.

Assays:
[1] = molecular target: T1, Protein cereblon/Indoleamine 2,3-dioxygenase 1 (Homo sapiens, UniProt P14902+Q96SW2); test: PROTAC activity at CRBN/IDO1 in human U87 cells assessed as induction of IDO1 degradation by measuring remaining activity at 1 uM pretreated with IFN-gamma for 24 hrs followed by compound addition and measured after 24 hrs by Western blotting analysis (reference value: 100%); type: cell-based
Procedure, shortened: (§1)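 U87 cells given an extended dose range of PROTAC for 24 h, then Western blot for IDO1. IFNγ-induced IDO1 levels normalised to untreated samples. n = 3 independent experiments; mean ± SEM.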
Target sequence in this assay (P14902 whole entry, looked up): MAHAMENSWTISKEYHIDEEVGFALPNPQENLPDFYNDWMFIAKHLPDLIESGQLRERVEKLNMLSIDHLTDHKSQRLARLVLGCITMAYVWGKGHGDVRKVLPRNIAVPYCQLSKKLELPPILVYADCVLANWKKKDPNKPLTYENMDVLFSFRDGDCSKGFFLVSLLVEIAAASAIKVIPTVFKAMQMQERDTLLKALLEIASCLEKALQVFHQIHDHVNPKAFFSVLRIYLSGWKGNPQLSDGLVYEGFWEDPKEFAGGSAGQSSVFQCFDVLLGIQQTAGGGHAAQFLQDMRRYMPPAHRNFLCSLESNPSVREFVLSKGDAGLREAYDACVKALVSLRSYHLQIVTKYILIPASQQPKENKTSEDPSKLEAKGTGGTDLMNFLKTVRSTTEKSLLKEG
Target sequence in this assay (Q96SW2 whole entry, looked up): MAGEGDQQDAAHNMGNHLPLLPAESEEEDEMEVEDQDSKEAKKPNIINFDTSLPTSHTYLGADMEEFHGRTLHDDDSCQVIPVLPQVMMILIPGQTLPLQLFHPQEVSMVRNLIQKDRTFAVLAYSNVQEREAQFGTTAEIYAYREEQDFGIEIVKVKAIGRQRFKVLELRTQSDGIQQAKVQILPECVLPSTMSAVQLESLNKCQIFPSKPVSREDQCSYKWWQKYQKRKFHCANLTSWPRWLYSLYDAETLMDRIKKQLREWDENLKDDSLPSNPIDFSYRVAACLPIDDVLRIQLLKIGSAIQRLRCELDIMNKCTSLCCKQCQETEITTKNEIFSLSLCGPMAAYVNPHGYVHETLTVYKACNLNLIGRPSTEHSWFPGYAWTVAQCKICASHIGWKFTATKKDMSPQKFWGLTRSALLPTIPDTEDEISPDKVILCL

[2] = AUC (0 to infinity) in female C57BL/6J mouse brain at 50 mg/kg, ip by LC-MS/MS analysis; type: ADME, organism-based
[3] = molecular target: T1, Protein cereblon/Indoleamine 2,3-dioxygenase 1; test: PROTAC activity at CRBN/IDO1 in human U87 cells assessed as induction of IDO1 degradation by measuring remaining activity at 0.03 uM pretreated with IFN-gamma for 24 hrs followed by compound addition and measured after 24 hrs by Western blotting analysis (reference value: 100%); type: cell-based; procedure, shortened: as §1
Target sequence in this assay (P14902 whole entry, looked up): as the sequence (P14902 whole entry, looked up) above
Target sequence in this assay (Q96SW2 whole entry, looked up): as the sequence (Q96SW2 whole entry, looked up) above

[4] = molecular target: Indoleamine 2,3-dioxygenase 1 (Homo sapiens) (UniProt P14902); test: Binding affinity to 6His-tagged recombinant IDO1 (unknown origin) assessed as binary complex formation by measuring half life by Biolayer Interferometry assay
Indoleamine 2,3-dioxygenase 1 (Homo sapiens), sequence (P14902 whole entry, looked up): as the sequence (P14902 whole entry, looked up) above

[5] = Half life in female C57BL/6J mouse plasma at 50 mg/kg, ip by LC-MS/MS analysis; type: ADME, organism-based
[6] = system: PC-3; test: Inhibition of kynurenine production in human PC-3 cells pretreated with IFN-gamma for 24 hrs followed by compound addition and measured after 24 hrs by Ehrlich's reagent based analysis; type: functional, cell-based; settings: dose 50-100 nM
[7] = molecular target: T1, Protein cereblon/Indoleamine 2,3-dioxygenase 1; test: PROTAC activity at CRBN/IDO1 in human MDA-MB-231 cells assessed as induction of IDO1 degradation pretreated with IFN-gamma for 24 hrs followed by compound addition and measured after 24 hrs by Western blotting analysis; type: cell-based; settings: dose 50-100 nM
Procedure, shortened: (§2)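 Cells had IDO1 induced with IFNγ, then were treated at the indicated concentrations for 24 h. Lines: PDX-6 and PDX-38 adult GBM PDX cells, U87 overexpressing GFP-fused IDO1, PC-3, KNS42, MDA-MB-231, SW-1990 and SKOV-3. Lysates probed for IDO1 and GAPDH by Western blot; representative of 3 separate replicates.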
Target sequence in this assay (P14902 whole entry, looked up): as above
Target sequence in this assay (Q96SW2 whole entry, looked up): as the sequence (Q96SW2 whole entry, looked up) above

[8] = molecular target: T1, Protein cereblon/Indoleamine 2,3-dioxygenase 1; test: PROTAC activity at CRBN/IDO1 in human U87 cells assessed as induction of IDO1 degradation by measuring remaining activity at 25 nM pretreated with IFN-gamma for 24 hrs followed by compound addition and measured after 24 hrs by Western blotting analysis (reference value: 100%); type: cell-based
Target sequence in this assay (P14902 whole entry, looked up): as the sequence (P14902 whole entry, looked up) above
Target sequence in this assay (Q96SW2 whole entry, looked up): as the sequence (Q96SW2 whole entry, looked up) above

[9] = molecular target: T1, Protein cereblon/Indoleamine 2,3-dioxygenase 1; test: PROTAC activity at CRBN/IDO1 in human U87 cells assessed as induction of IDO1 degradation at 50 to 100 nM pretreated with IFN-gamma for 24 hrs followed by compound addition and measured upto 72 hrs by Western blotting analysis; type: cell-based; settings: dose 50-100 nM
Procedure, shortened: (§3)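 U87 cells under single continuous PROTAC treatment (50 and 100 nM), sampled at multiple time points up to 72 h. IDO1 assessed by Western blot.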
Target sequence in this assay (P14902 whole entry, looked up): as the sequence (P14902 whole entry, looked up) above
Target sequence in this assay (Q96SW2 whole entry, looked up): as the sequence (Q96SW2 whole entry, looked up) above

[10] = system: PDX-38; test: Inhibition of kynurenine production in human PDX-38 cells pretreated with IFN-gamma for 24 hrs followed by compound addition and measured after 24 hrs by Ehrlich's reagent based analysis; type: functional, cell-based; settings: dose 50-100 nM
[11] = Cmax in female C57BL/6J mouse brain at 50 mg/kg, ip by LC-MS/MS analysis; type: ADME, organism-based
[12] = molecular target: T1, Protein cereblon/Indoleamine 2,3-dioxygenase 1; test: PROTAC activity at CRBN/IDO1 in human GBM43 cell assessed as induction of IDO1 degradation at 0.01 uM pretreated with IFN-gamma for 24 hrs followed by compound addition and measured after 24 hrs by Western blotting analysis (reference value: 100%); type: cell-based
Procedure, shortened: (§4)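 GBM43 patient-derived cells given an extended dose range of PROTAC for 24 h. Protein analysed by Western blot for IDO1, and IFNγ-induced IDO1 normalised to untreated samples. n = 3 independent experiments; data as mean ± SEM.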
Target sequence in this assay (P14902 whole entry, looked up): as the sequence (P14902 whole entry, looked up) above
Target sequence in this assay (Q96SW2 whole entry, looked up): as the sequence (Q96SW2 whole entry, looked up) above

[13] = system: MDA-MB-231; test: Inhibition of kynurenine production in human MDA-MB-231 cells pretreated with IFN-gamma for 24 hrs followed by compound addition and measured after 24 hrs by Ehrlich's reagent based analysis; type: functional, cell-based; settings: dose 50-100 nM
[14] = molecular target: T1, Protein cereblon/Indoleamine 2,3-dioxygenase 1; test: PROTAC activity at CRBN/IDO1 in human U87 cell assessed as induction of IDO1 degradation pretreated with IFN-gamma for 24 hrs followed by compound addition and measured after 24 hrs by Western blot analysis; type: cell-based
Procedure, shortened: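 IDO1 in U87 cells induced with 50 ng/mL human IFN-γ, then compound given across an extended dose range for 24 h. IDO1 and GAPDH read by Western blot; IDO1 levels normalized to untreated; DC50 from n = 3 independent experiments.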
Target sequence in this assay (P14902 whole entry): as the sequence (P14902 whole entry, looked up) above
Target sequence in this assay (Q96SW2 whole entry): as the sequence (Q96SW2 whole entry, looked up) above

[15] = system: Kelly; test: Downregulation of CDK8 protein level in human Kelly cells at 1 uM incubated for 24 hrs by proteomics analysis; type: functional, cell-based
[16] = molecular target: T1, Protein cereblon/Indoleamine 2,3-dioxygenase 1; test: PROTAC activity at CRBN/IDO1 in human U87 cells assessed as induction of IDO1 degradation by measuring remaining activity at 50 nM pretreated with IFN-gamma for 24 hrs followed by compound addition and measured after 24 hrs by Western blotting analysis (reference value: 100%); type: cell-based
[17] = system: Kelly; test: Downregulation of EPHX2 protein level in human Kelly cells at 1 uM incubated for 24 hrs by proteomics analysis; type: functional, cell-based
[18] = molecular target: T1, Protein cereblon/Indoleamine 2,3-dioxygenase 1; test: PROTAC activity at CRBN/IDO1 in human U87 cells assessed as induction of IDO1 degradation by measuring remaining activity at 0.01 uM pretreated with IFN-gamma for 24 hrs followed by compound addition and measured after 24 hrs by Western blotting analysis (reference value: 100%); type: cell-based; procedure, shortened: as §1
[19] = system: KNS-42; test: Inhibition of kynurenine production in human KNS-42 cells pretreated with IFN-gamma for 24 hrs followed by compound addition and measured after 24 hrs by Ehrlich's reagent based analysis; type: functional, cell-based; settings: dose 50-100 nM
[20] = molecular target: T1, Protein cereblon/Indoleamine 2,3-dioxygenase 1; test: PROTAC activity at CRBN/IDO1 in human SW1990 cells assessed as induction of IDO1 degradation pretreated with IFN-gamma for 24 hrs followed by compound addition and measured after 24 hrs by Western blotting analysis; type: cell-based; settings: dose 50-100 nM; procedure, shortened: as §2
[21] = molecular target: T1, Protein cereblon/Indoleamine 2,3-dioxygenase 1; test: PROTAC activity at CRBN/IDO1 in human U87 cells assessed as induction of IDO1 degradation by measuring remaining activity at 100 nM pretreated with IFN-gamma for 24 hrs followed by compound addition and measured after 2 hrs by Western blotting analysis (reference value: 100%); type: cell-based; procedure, shortened: as §3
[22] = molecular target: T1, Protein cereblon/Indoleamine 2,3-dioxygenase 1; test: PROTAC activity at CRBN/IDO1 in human U87 cells overexpressing GFP-fused IDO1 assessed as induction of IDO1 degradation pretreated with IFN-gamma for 24 hrs followed by compound addition and measured after 24 hrs by Western blotting analysis; type: cell-based; settings: dose 50-100 nM; procedure, shortened: as §2
[23] = molecular target: T1, Protein cereblon/Indoleamine 2,3-dioxygenase 1; test: PROTAC activity at CRBN/IDO1 in human GBM43 cell assessed as induction of IDO1 degradation at 1 uM pretreated with IFN-gamma for 24 hrs followed by compound addition and measured after 24 hrs by Western blotting analysis (reference value: 100%); type: cell-based; procedure, shortened: as §4
[24] = molecular target: T1, Protein cereblon/Indoleamine 2,3-dioxygenase 1; test: PROTAC activity at CRBN/IDO1 in human PDX-6 cells assessed as induction of IDO1 degradation pretreated with IFN-gamma for 24 hrs followed by compound addition and measured after 24 hrs by Western blotting analysis; type: cell-based; settings: dose 50-100 nM; procedure, shortened: as §2

`C[C@@H](C(=O)Nc1cccc(OC2CCN(C(=O)CN3CCC(N4CCN(c5ccc6c(c5)C(=O)N(C5CCC(=O)NC5=O)C6=O)CC4)CC3)CC2)c1)[C@H]1CC[C@@H](c2ccnc3ccc(F)cc32)CC1` (some centres undefined) gave an Activity [1] of 35%, an AUC(0-inf) [2] of 1 µM·h and an Activity [3] of 27%. The T1/2 [4] was 38.6 s, the half-life [5] was 5.7 h and the inhibition [6] was “Dose-dependent-effect”. For the same molecule, the Activity [7] was “Dose-dependent-effect”, the Activity [8] was 35% and the Activity [9] was “Active”. For the same molecule, the inhibition [10] was “Dose-dependent-effect”, the Cmax [11] was 100 nM and the Activity [12] was 61%. For the same molecule, the inhibition [13] was “Dose-dependent-effect”, the DC50 [14] was 7.1 nM and the Activity [15] was “Active”. The Activity [16] was 28%, the Activity [17] was “Active” and the Activity [18] was 48%. For the same molecule, the inhibition [19] was “Dose-dependent-effect”, the Activity [20] was “Dose-dependent-effect” and the Activity [21] was 86%. The Activity [22] was “Dose-dependent-effect”, the Activity [23] was 47% and the Activity [24] was “Dose-dependent-effect”.
